Measurements from paper PMC3235361 (Biochemistry, 2011).

Columns and labels:
[1] = tested on: differentiated PC-12 cells; assay: Neuroprotection against Aβ42, MTT assay, differentiated PC-12 cells; format: cell-based; conditions: both isomers to a similar extent, data not shown
[2] = tested on: rat primary cortical or hippocampal neurons; assay: Toxicity compared with WT Aβ across MTT and LDH assays, rat primary neurons; format: cell-based; conditions: 10 μM, 48 h
Method in brief: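 E18 rat cortical or hippocampal neurons on poly-D-lysine in DMEM/10% FBS; 5 μM cytosine arabinoside from 24 h; treated at day 6. HFIP-treated peptide films dissolved in 60 mM NaOH, diluted in medium (final NaOH ≤6 mM), sonicated; 10 μM final, 48 h. MTT: 4 h at 37°C, stop overnight, OD; 3 experiments. LDH release: 6 experiments. 6 wells/point; normalized to NaOH-medium control; ANOVA/Tukey.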

| Compound | protection against Aβ-induced toxicity, MTT (in words) [1] | toxicity compared with the WT Aβ form (in words) [2] |
| --- | --- | --- |
| CC(=O)N[C@H](CC[S+](C)[O-])C(=O)O (stereo partly drawn) [Ac-D-Met(O)] | significantly protected |  |
| CC(=O)N[C@@H](CC[S+](C)[O-])C(=O)O (stereo partly drawn) [Ac-L-Met(O)] | significantly protected |  |
| [Met(O)^35]Aβ42 [Aβ42-Met(O)] |  | significantly less toxic |
